In ChEMBL document CHEMBL1130249, “Cyclic enkephalin analogues with exceptional potency and selectivity for delta-opioid receptors” (J Med Chem, 1997):
Peptide text beside a SMILES is read from it.

Experiments:
Assay type in all cases: tissue-based
[1] = biological target: Delta-type opioid receptor (Rattus norvegicus, UniProt P33533); experiment: Inhibition of binding of radioligand [3H][p-Cl-phe]-DPDPE to Opioid receptor delta 1 in rat brain
[2] = biological target: Mu-type opioid receptor; experiment: Inhibitory potency against Opioid receptor mu 1 was determined in electrically induced strips of guinea pig ileum (GPI)
Method in brief: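 Ileum longitudinal muscle–myenteric plexus strips from male Hartley guinea pigs (250–500 g), in oxygenated Krebs at 37 °C under 1 g tension. Transmural stimulation at 0.1 Hz, 0.4-ms pulses, supramaximal voltage. IC50 from Hill fit of mean data from at least four tissues.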

[3] = biological target: Mu-type opioid receptor (Rattus norvegicus, UniProt P33535); experiment: Inhibition of binding of radioligand [3H]CTOP to Opioid receptor mu 1 in rat brain
Method in brief: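 Rat whole brain (less cerebellum) membranes, preincubated 30 min at 25 °C to strip endogenous peptides. Displacement of 0.5 nM [3H]CTOP in 50 mM Tris-HCl pH 7.4 containing BSA, bestatin, bacitracin, captopril and toluenesulfonyl fluoride; 10 concentrations over an 800-fold range; 3 h at 25 °C; filtration.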

[4] = biological target: Delta-type opioid receptor (Mus musculus, UniProt P32300); experiment: Inhibitory potency against Opioid receptor delta 1 was determined in electrically induced smooth muscle contractions of mouse vas deferens (MVD)
Method in brief: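 Vas deferens from male ICR mice (25–40 g), in Mg-free oxygenated Krebs at 37 °C under 0.5 g tension. Transmural stimulation at 0.1 Hz, 2.0-ms pulses, supramaximal voltage. […] IC50 from Hill fit of mean data from at least four tissues.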

Mu-type opioid receptor (Rattus norvegicus, UniProt P33535), sequence (P33535 whole entry): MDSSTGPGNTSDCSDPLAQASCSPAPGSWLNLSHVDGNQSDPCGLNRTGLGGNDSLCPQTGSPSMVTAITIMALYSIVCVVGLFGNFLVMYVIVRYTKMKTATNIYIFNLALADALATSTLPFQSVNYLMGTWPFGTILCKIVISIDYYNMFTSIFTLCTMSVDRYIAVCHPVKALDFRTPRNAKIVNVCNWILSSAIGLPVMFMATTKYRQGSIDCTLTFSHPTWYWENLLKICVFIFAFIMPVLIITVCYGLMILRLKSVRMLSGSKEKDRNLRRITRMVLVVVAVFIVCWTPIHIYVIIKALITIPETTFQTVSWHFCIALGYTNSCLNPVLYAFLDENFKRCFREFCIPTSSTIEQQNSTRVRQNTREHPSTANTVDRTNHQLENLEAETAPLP
Delta-type opioid receptor (Rattus norvegicus, UniProt P33533), sequence (P33533 whole entry): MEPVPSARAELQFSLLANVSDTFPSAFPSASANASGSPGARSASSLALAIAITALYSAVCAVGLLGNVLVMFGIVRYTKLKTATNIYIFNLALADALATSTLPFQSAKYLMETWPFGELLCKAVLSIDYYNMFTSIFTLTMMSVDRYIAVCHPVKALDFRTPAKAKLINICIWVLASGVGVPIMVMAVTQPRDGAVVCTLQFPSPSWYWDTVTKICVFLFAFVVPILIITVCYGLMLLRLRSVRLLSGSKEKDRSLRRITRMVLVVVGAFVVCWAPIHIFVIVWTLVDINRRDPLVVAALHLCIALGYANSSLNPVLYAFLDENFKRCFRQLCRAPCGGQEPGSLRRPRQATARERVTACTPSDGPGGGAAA
Delta-type opioid receptor (Mus musculus, UniProt P32300), sequence (P32300 whole entry): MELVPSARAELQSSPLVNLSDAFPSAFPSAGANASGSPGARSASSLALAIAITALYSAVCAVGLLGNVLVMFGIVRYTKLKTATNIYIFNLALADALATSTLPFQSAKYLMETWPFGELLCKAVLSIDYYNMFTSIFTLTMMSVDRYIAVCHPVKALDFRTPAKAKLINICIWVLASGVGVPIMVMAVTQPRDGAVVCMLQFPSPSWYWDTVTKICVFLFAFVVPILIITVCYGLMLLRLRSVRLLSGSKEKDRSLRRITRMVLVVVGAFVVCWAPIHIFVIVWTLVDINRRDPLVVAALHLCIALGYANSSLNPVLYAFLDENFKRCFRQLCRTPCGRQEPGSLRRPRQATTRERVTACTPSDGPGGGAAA

SMILES	IC50 [1] [nM]	IC50 [2] [nM]	IC50 [3] [nM]	IC50 [4] [nM]
CC1(C)SSC(C)(C)[C@@H](NC(=O)[C@@H](N)Cc2ccc(O)cc2)C(=O)NCC(=O)N[C@@H](Cc2ccc(F)cc2)C(=O)N[C@@H]1C(=O)N[C@@H](Cc1ccccc1)C(=O)O	0.43	740	1650	0.016
CC1(C)SSC(C)(C)[C@@H](NC(=O)[C@@H](N)Cc2ccc(O)cc2)C(=O)NCC(=O)N[C@@H](Cc2ccccc2)C(=O)N[C@@H]1C(=O)N[C@@H](Cc1ccccc1)C(=O)O	4	5800	11400	1.89
CC1(C)SSC(C)(C)[C@@H](NC(=O)[C@@H](N)Cc2ccc(O)cc2)C(=O)NCC(=O)N[C@@H](Cc2ccc(Br)cc2)C(=O)N[C@@H]1C(=O)N[C@@H](Cc1ccccc1)C(=O)O	0.2	3400	4200	0.18
CC1(C)SSC(C)(C)[C@@H](NC(=O)[C@@H](N)Cc2ccc(O)cc2)C(=O)NCC(=O)N[C@@H](Cc2ccc(Cl)cc2)C(=O)N[C@@H]1C(=O)N[C@@H](Cc1ccccc1)C(=O)O	0.4	420	1700	0.17
CC1(C)SSC(C)(C)[C@@H](NC(=O)[C@@H](N)Cc2ccc(O)cc2)C(=O)NCC(=O)N[C@@H](Cc2ccc(I)cc2)C(=O)N[C@@H]1C(=O)N[C@@H](Cc1ccccc1)C(=O)O	0.47	8700	7300	0.8
CC1(C)SSC[C@@H](C(=O)N[C@@H](Cc2ccccc2)C(=O)O)NC(=O)[C@H](Cc2ccccc2)NC(=O)CNC(=O)[C@@H]1NC(=O)[C@@H](N)Cc1ccc(O)cc1 (HELM PEPTIDE1{Y.[CC(C)(S[*:3])[C@@H](N[*:1])C(=O)[*:2]].G.F.C.F}$PEPTIDE1,PEPTIDE1,2:R3-5:R3$$$V2.0)		83		
